Values after ≈ are worked out from the molar mass of the structure shown.

For orientation: MIC means the lowest concentration that inhibits growth of the organism.

Test system in one experiment: not listed separately
Description: Selectivity index, ratio of IC50 for african green monkey Vero cells to MIC for multidrug-resistant Mycobacterium tuberculosis. Format: functional.
Take `CCc1ccc(C(=O)NCC2=C[C@@H]3Oc4ccccc4C(=O)C3=CN2c2ncccc2C)cc1`: the “Selectivity Index” value amounted to 1977.

In the next experiment the test system is Mycobacterium tuberculosis. Description: Antimycobacterial activity against multidrug-resistant Mycobacterium tuberculosis by agar dilution method. It counts as functional. The method in brief:
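Agar dilution MIC on Middlebrook 7H11 agar supplemented with OADC, following NCCLS-like procedure; determined in duplicate.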
Background: Agar dilution tests growth on a series of plates holding different concentrations.
Regarding `Cc1ccc2ccc(C(=O)NCC3=C[C@@H]4Oc5ccccc5C(=O)C4=CN3c3ncccc3C)cc2c1`, the MIC worked out at 0.13 µM (≈ 0.0634 µg/mL).

On to `Cc1cccnc1N1C=C2C(=O)c3ccccc3O[C@H]2C=C1CNC(=O)c1cccc(Cl)c1`, for which the minimum inhibitory concentration (MIC) was found to be 1.7 µM (≈ 0.778 µg/mL).

In turn, `Cc1cccnc1N1C=C2C(=O)c3ccccc3O[C@H]2C=C1CNC(=O)c1ccc(Cl)cc1` yielded an MIC of 3.4 µM (≈ 1.56 µg/mL).

The compound `O=C(NCC1=C[C@@H]2Oc3ccccc3C(=O)C2=CN1c1ncc(Br)cc1Br)c1ccc(Cl)cc1` registered an MIC of 2.95 µM (≈ 1.77 µg/mL).

Regarding `Cc1ccc(C(=O)NCC2=C[C@@H]3Oc4ccccc4C(=O)C3=CN2c2ncccc2C)cc1`, the MIC turned out to be 1.78 µM (≈ 0.779 µg/mL).

The compound `O=C(NCC1=C[C@@H]2Oc3ccccc3C(=O)C2=CN1c1ncc(Br)cc1Br)c1ccc2ccccc2c1` came in with an MIC of 5.04 µM (≈ 3.11 µg/mL).

In turn, `Cc1ccc2ccc(C(=O)NCC3=C[C@@H]4Oc5ccccc5C(=O)C4=CN3c3ncc(Br)cc3Br)cc2c1` yielded an MIC of 0.61 µM (≈ 0.385 µg/mL).

For the compound `CCc1ccc(C(=O)NCC2=C[C@@H]3Oc4ccccc4C(=O)C3=CN2c2ncccc2C)cc1`, the MIC amounted to 0.07 µM (≈ 0.0316 µg/mL).

With `CCc1ccc(C(=O)NCC2=C[C@@H]3Oc4ccccc4C(=O)C3=CN2c2ncc(Br)cc2Br)cc1`, the MIC worked out at 1.3 µM (≈ 0.774 µg/mL).

`O=C(NCC1=C[C@@H]2Oc3ccccc3C(=O)C2=CN1c1ncc(Br)cc1Br)c1cccc(Cl)c1` had an MIC of 2.6 µM (≈ 1.56 µg/mL).

`Cc1cccnc1N1C=C2C(=O)c3ccccc3O[C@H]2C=C1CNC(=O)c1ccc2ccccc2c1` gave an MIC of 0.42 µM (≈ 0.199 µg/mL).

Take `O=C(NCC1=C[C@@H]2Oc3ccccc3C(=O)C2=CN1c1ncc(Br)cc1Br)c1ccc(Cl)c(Cl)c1`: inhibition of growth (MIC) required 4.91 µM (≈ 3.12 µg/mL).

The compound `COc1ccc(C(=O)NCC2=C[C@@H]3Oc4ccccc4C(=O)C3=CN2c2ncccc2C)cc1` gave an MIC of 3.44 µM (≈ 1.56 µg/mL).

Compound `Cc1cccnc1N1C=C2C(=O)c3ccccc3O[C@H]2C=C1CNC(=O)c1ccc(F)cc1` came in with an MIC of 7.09 µM (≈ 3.13 µg/mL).

The compound `Cc1cccnc1N1C=C2C(=O)c3ccccc3O[C@H]2C=C1CNC(=O)c1ccccc1` had an MIC of 3.68 µM (≈ 1.56 µg/mL).

`CC[C@@H](CO)NCCN[C@@H](CC)CO` [ETHAMBUTOL] gave an MIC of 122 µM (≈ 25 µg/mL).

In turn, `NNC(=O)c1ccncc1` [ISONIAZID] registered an MIC of 45.6 µM (≈ 6.25 µg/mL).

Take `CO[C@H]1/C=C/O[C@@]2(C)Oc3c(C)c(O)c4c(O)c(c(/C=N/N5CCN(C)CC5)c(O)c4c3C2=O)NC(=O)/C(C)=C\C=C\[C@H](C)[C@H](O)[C@@H](C)[C@@H](O)[C@@H](C)[C@H](OC(C)=O)[C@@H]1C` [RIFAMPIN]: the minimum inhibitory concentration (MIC) is 3.79 µM (≈ 3.12 µg/mL).

Values taken from ChEMBL document CHEMBL1154729, “Discovery of novel antitubercular 2,10-dihydro-4aH-chromeno[3,2-c]pyridin-3-yl derivatives” (Eur J Med Chem, 2010).
